Experimental data as given in ChEMBL document CHEMBL1140227, “Histone deacetylase inhibitors through click chemistry” (J Med Chem, 2008).

Experiments:
Assay type in all cases: functional
CAKI-1 = test: Growth inhibition of human Caki1 cells at 10 uM relative to control; conditions: values are per cent of control
Method in brief: (§1)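 Single-dose preliminary screen in the NCI human cancer cell line panel, run by the NIH. Percent inhibition of cell line growth was calculated by comparison with untreated samples.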

UACC-62 = test: Growth inhibition of human UACC62 cells at 10 uM relative to control; conditions: values are per cent of control
Method in brief: (§2)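 Single-dose NCI human tumour cell line screen, run by the NIH. Percent inhibition of cell line growth was calculated by comparison with untreated samples.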

NCI-H226 = test: Growth inhibition of human NCI-H226 cells at 10 uM relative to control; conditions: values are per cent of control; method in brief: as §1
MOLT-4 = test: Growth inhibition of human MOLT4 cells at 10 uM relative to control; conditions: values are per cent of control; method in brief: as §1
HOP-62 = test: Growth inhibition of human HOP62 cells at 10 uM relative to control; conditions: values are per cent of control; method in brief: as §1
KM12 = test: Growth inhibition of human KM12 cells at 10 uM relative to control; conditions: values are per cent of control; method in brief: as §1
Leukemia cell = test: cells; conditions: Homo sapiens
[1] = Growth inhibition of human Hs 578T cells at 10 uM relative to control; conditions: values are per cent of control; method in brief: as §1
TK-10 = test: Growth inhibition of human TK10 cells
Method in brief: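 NCI five-dose screen, run by the NIH. Each drug was tested at five concentrations alongside a control, using two microtiter plates per cell line. SAHA was included as the standard.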

SK-MEL-28 = test: Growth inhibition of human SK-MEL-28 cells at 10 uM relative to control; conditions: values are per cent of control; method in brief: as §1
HCT-15 = test: Growth inhibition of human HCT15 cells at 10 uM relative to control; conditions: values are per cent of control; method in brief: as §1
LOX IMVI = test: Growth inhibition of human LOXIMVI cells at 10 uM relative to control; conditions: values are per cent of control; method in brief: as §1
K562 = test: Growth inhibition of human K562 cells at 10 uM relative to control; conditions: values are per cent of control; method in brief: as §1
COLO 205 = test: Growth inhibition of human COLO205 cells at 10 uM relative to control; conditions: values are per cent of control; method in brief: as §1
cells [2] = conditions: Homo sapiens, Cancer cell lines
DU-145 = test: Growth inhibition of human DU145 cells at 10 uM relative to control; conditions: values are per cent of control; method in brief: as §1
ACHN = test: Growth inhibition of human ACHN cells at 10 uM relative to control; conditions: values are per cent of control; method in brief: as §1
BT-549 = test: Growth inhibition of human BT549 cells at 10 uM relative to control; conditions: values are per cent of control; method in brief: as §1
cells [3] = conditions: Homo sapiens, Cancer cell lines; remark: listed apart in the source
NCI-H522 = test: Growth inhibition of human NCI-H522 cells at 10 uM relative to control; conditions: values are per cent of control; method in brief: as §1
MDA-MB-231 = test: Growth inhibition of human MDA-MB-231 cells at 10 uM relative to control; conditions: values are per cent of control; method in brief: as §1
MDA-MB-435 = test: Growth inhibition of human MDA-MB-435 cells at 10 uM relative to control; conditions: values are per cent of control; method in brief: as §1
MCF7 = test: Growth inhibition of human MCF7 cells at 10 uM relative to control; conditions: values are per cent of control; method in brief: as §1
SF-295 = test: Growth inhibition of human SF295 cells at 10 uM relative to control; conditions: values are per cent of control; method in brief: as §1
NCI-H460 = test: Growth inhibition of human NCI-H460 cells at 10 uM relative to control; conditions: values are per cent of control; method in brief: as §1
HCC 2998 = test: Growth inhibition of human HCC2998 cells at 10 uM relative to control; conditions: values are per cent of control; method in brief: as §1
NCI-H322M = test: Growth inhibition of human NCI-H322M cells at 10 uM relative to control; conditions: values are per cent of control; method in brief: as §1
OVCAR-3 = test: Growth inhibition of human OVCAR-3 cells at 10 uM relative to control; conditions: values are per cent of control; method in brief: as §1
SW-620 = test: Growth inhibition of human SW620 cells at 10 uM relative to control; conditions: values are per cent of control; method in brief: as §2
CCRF-CEM = test: Growth inhibition of human CCRF-CEM cells at 10 uM relative to control; conditions: values are per cent of control; method in brief: as §1
cells [4] = conditions: Homo sapiens, Cancer cell lines; remark: listed apart in the source
Melanoma cell = test: cells; conditions: Homo sapiens
cells [5] = conditions: Homo sapiens, Cancer cell lines; remark: listed apart in the source
HCT-116 = test: Growth inhibition of human HCT116 cells at 10 uM relative to control; conditions: values are per cent of control; method in brief: as §1

Question: Which growth, % of control at 10 µM (CAKI-1) does the source give for `O=C(/C=C/c1cn(C/C=C/c2ccccc2)nn1)NO` here?
Answer: 7.42%

Question: What about the growth, % of control at 10 µM (UACC-62) of the same compound?
Answer: -71.2%

Question: What about the growth, % of control at 10 µM (NCI-H226) of the same compound?
Answer: 23.7%

Question: What about the growth, % of control at 10 µM (MOLT-4) of the same compound?
Answer: -7.12%

Question: And the growth, % of control at 10 µM (HOP-62)?
Answer: -31.7%

Question: And the growth, % of control at 10 µM (KM12)?
Answer: 8.61%

Question: What about the inhibition at 10 µM (Leukemia cell) of the same compound?
Answer: -6%

Question: And the growth, % of control at 10 µM [1]?
Answer: 26%

Question: And the GI50 (TK-10)?
Answer: 0.495 µM

Question: What about the growth, % of control at 10 µM (SK-MEL-28) of the same compound?
Answer: -15%

Question: What about the growth, % of control at 10 µM (HCT-15) of the same compound?
Answer: 9.7%

Question: What about the growth, % of control at 10 µM (LOX IMVI) of the same compound?
Answer: -72.6%

Question: And the growth, % of control at 10 µM (K562)?
Answer: -10.9%

Question: What about the growth, % of control at 10 µM (COLO 205) of the same compound?
Answer: -75.7%

Question: And the inhibition at 10 µM (cells [2])?
Answer: 1%

Question: And the growth, % of control at 10 µM (DU-145)?
Answer: -28.7%

Question: And the growth, % of control at 10 µM (ACHN)?
Answer: -51.2%

Question: What about the growth, % of control at 10 µM (BT-549) of the same compound?
Answer: 43.3%

Question: What about the growth percent at 10 µM (cells [3]) of the same compound?
Answer: 8%

Question: And the growth, % of control at 10 µM (NCI-H522)?
Answer: 8.32%

Question: And the growth, % of control at 10 µM (MDA-MB-231)?
Answer: 20.9%

Question: What about the growth, % of control at 10 µM (MDA-MB-435) of the same compound?
Answer: 21.3%

Question: And the growth, % of control at 10 µM (MCF7)?
Answer: 13.6%

Question: What about the growth, % of control at 10 µM (SF-295) of the same compound?
Answer: -55.5%

Question: And the growth, % of control at 10 µM (NCI-H460)?
Answer: 7.36%

Question: What about the growth, % of control at 10 µM (HCC 2998) of the same compound?
Answer: -1.33%

Question: And the growth, % of control at 10 µM (NCI-H322M)?
Answer: 9.59%

Question: And the growth, % of control at 10 µM (OVCAR-3)?
Answer: -16.2%

Question: What about the growth, % of control at 10 µM (SW-620) of the same compound?
Answer: -61.5%

Question: What about the growth, % of control at 10 µM (CCRF-CEM) of the same compound?
Answer: 9.16%

Question: And the inhibition at 10 µM (cells [4])?
Answer: 1%

Question: What about the inhibition at 10 µM (Melanoma cell) of the same compound?
Answer: -43%

Question: And the inhibition at 10 µM (cells [5])?
Answer: -18%

Question: And the growth, % of control at 10 µM (HCT-116)?
Answer: -69%
